The target in experiment [1] is T1, Nuclear factor erythroid 2-related factor 2 (Homo sapiens) (UniProt Q16236).
T1 sequence (whole entry): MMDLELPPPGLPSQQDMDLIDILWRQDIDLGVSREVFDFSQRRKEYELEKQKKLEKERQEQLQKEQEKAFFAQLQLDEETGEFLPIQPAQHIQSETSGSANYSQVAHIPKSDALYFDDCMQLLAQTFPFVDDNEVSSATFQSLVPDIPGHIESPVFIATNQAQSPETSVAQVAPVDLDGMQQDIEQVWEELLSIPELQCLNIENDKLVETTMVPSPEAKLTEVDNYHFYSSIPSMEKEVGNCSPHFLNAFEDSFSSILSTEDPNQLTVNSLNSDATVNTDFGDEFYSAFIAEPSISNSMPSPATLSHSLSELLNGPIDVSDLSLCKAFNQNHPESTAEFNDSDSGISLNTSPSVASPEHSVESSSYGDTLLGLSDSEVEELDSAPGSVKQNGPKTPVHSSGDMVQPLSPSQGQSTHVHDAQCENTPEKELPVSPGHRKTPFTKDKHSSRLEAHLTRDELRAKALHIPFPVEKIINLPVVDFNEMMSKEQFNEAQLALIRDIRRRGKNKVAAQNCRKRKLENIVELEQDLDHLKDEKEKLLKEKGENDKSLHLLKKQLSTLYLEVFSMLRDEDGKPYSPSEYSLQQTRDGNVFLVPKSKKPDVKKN
Kind of experiment: Activation of NRF2 in human HepG2 cells after 6 hrs by spectrophotometric analysis. The format is cell-based. Put shortly:
(§1)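 HepG2 cells treated 2, 4 and 8 h at 20 µM, or 6 h at 5, 10 and 20 µM. Nuclear extracts were prepared by hypotonic lysis and detergent, then 14,000 g spin at 4 °C. Nrf2 DNA-binding was measured by TransAM ELISA: nuclear extract incubated 1 h at room temperature in wells, anti-Nrf2 (1:1000) 1 h, HRP secondary (1:1000), developing solution 2-15 min, stop solution.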

The target of experiment [2] is T1, Nuclear factor erythroid 2-related factor 2 (Homo sapiens). Kind of experiment: Activation of NRF2 in human HepG2 cells at 20 uM by spectrophotometric analysis. In kind it is cell-based. The note with it: TDE = time-dependent effect. In a few lines: as §1
In experiment [3] the test system is HepG2. Kind of experiment: Induction of apoptosis in human HepG2 cells assessed as late apoptotic cells at 20 uM after 48 hrs by Annexin-V-FITC/propidium iodide staining-based flow cytometric analysis (reference value: 0.29%). In kind it is functional.
Experiment [4] has as its system HepG2. Nature of the experiment: Induction of apoptosis in human HepG2 cells assessed as late apoptotic cells at 10 uM after 48 hrs by Annexin-V-FITC/propidium iodide staining-based flow cytometric analysis (reference value: 0.29%). In kind it is functional. A general note: A flow cytometer gives signals particle by particle.
Experiment [5] relates to HepG2. Nature of the experiment: Induction of apoptosis in human HepG2 cells assessed as late apoptotic cells at 5 uM after 48 hrs by Annexin-V-FITC/propidium iodide staining-based flow cytometric analysis (reference value: 0.29%). The format is functional.
Experiment [6] has as its system HepG2. Kind of experiment: Induction of apoptosis in human HepG2 cells assessed as early apoptotic cells at 20 uM after 48 hrs by Annexin-V-FITC/propidium iodide staining-based flow cytometric analysis (reference value: 0.14%). The format is functional.
Experiment [7] has as its system HepG2. Kind of experiment: Induction of apoptosis in human HepG2 cells assessed as early apoptotic cells at 10 uM after 48 hrs by Annexin-V-FITC/propidium iodide staining-based flow cytometric analysis (reference value: 0.14%). In kind it is functional.
The test system of experiment [8] is HepG2. Kind of experiment: Induction of apoptosis in human HepG2 cells assessed as early apoptotic cells at 5 uM after 48 hrs by Annexin-V-FITC/propidium iodide staining-based flow cytometric analysis (reference value: 0.14%). The format is functional.
In experiment [9] the test system is HepG2. Nature of the experiment: Cell cycle arrest in human HepG2 cells assessed as accumulation at S phase at 20 uM after 48 hrs by DAPI staining-based flow cytometric analysis relative to control. The format is functional. In a few lines: (§2)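 HepG2 cells cultured at 37 °C, 5% CO2, exposed 48 h to 5, 10 or 20 µM. Cells harvested, washed twice in PBS, and DNA content of 10,000 events read by flow cytometry. Phase proportions compared with vehicle control; significance at p<0.05 and p<0.01.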

Experiment [10] deals with HepG2. Kind of experiment: Cell cycle arrest in human HepG2 cells assessed as accumulation at G2/M phase at 5 to 20 uM after 48 hrs by DAPI staining-based flow cytometric analysis. In kind it is functional. In a few lines:
as §2

Experiment [11] relates to HepG2. Nature of the experiment: Cell cycle arrest in human HepG2 cells assessed as decrease in accumulation at G0/G1 phase after 48 hrs by DAPI staining-based flow cytometric analysis. The format is functional. In a few lines: (§3)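 HepG2 cells were exposed for 48 h to 5, 10 or 20 of each agent, alongside a vehicle control. About […] cells were harvested and washed twice in PBS. DNA content was read by flow cytometry on 10,000 events, giving the percentage of cells in each phase relative to control.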

The subject of experiment [12] is HepG2. Nature of the experiment: Cell cycle arrest in human HepG2 cells assessed as accumulation at S phase after 48 hrs by DAPI staining-based flow cytometric analysis. In kind it is functional. In a few lines:
as §3

The subject of experiment [13] is Vero. Kind of experiment: Cytotoxicity against African green monkey Vero cells after 72 hrs by MTT assay. The format is cell-based. The note with it: Chlorocebus sabaeus. (Tetrazolium dyes change colour on reduction, which living cells bring about.)
Experiment [14] in a line: Cytotoxicity against human SH-SY5Y cells after 72 hrs by MTT assay. The format is functional, cell-based. Put shortly: (§4)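 Cells were grown in RPMI-1640 or DMEM with 10% NBS or FBS and 100 U/mL penicillin, at 37 °C under 5% CO₂. After 72 h with a range of compound concentrations, MTT was added for a further 4 h at 37 °C. Formazan was dissolved in DMSO and absorbance read at 570 and 630 nm. Assays ran in triplicate across three independent experiments, and IC₅₀ was calculated for 50% loss of viability.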

In experiment [15] the test system is HCT-116. Nature of the experiment: Cytotoxicity against human HCT116 cells after 72 hrs by MTT assay. In kind it is functional, cell-based. The note with it: HCT-116, 72 h. Put shortly: as §4
Experiment [16] relates to A549. Kind of experiment: Cytotoxicity against human A549 cells after 72 hrs by MTT assay. In kind it is functional, cell-based. The note with it: A549, 72 h. In a few lines: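 After 72 h with a range of compound concentrations, MTT was added for a further 4 h at 37 °C. Formazan was dissolved in DMSO and absorbance read at 570 and 630 nm. Assays ran in triplicate across three independent experiments, and IC₅₀ was calculated for 50% loss of viability.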

Experiment [17] concerns MCF7. Kind of experiment: Cytotoxicity against human MCF7 cells after 72 hrs by MTT assay. In kind it is functional, cell-based. The note with it: MCF7, 72 h. In a few lines: as §4
The test system of experiment [18] is HepG2. Nature of the experiment: Cytotoxicity against human HepG2 cells after 72 hrs by MTT assay. In kind it is functional, cell-based. The note with it: HepG2, 72 h. Put shortly: as §4

Structures are written as SMILES. Active and inactive are the calls of the source. The rule behind the calls is not given here.

As a reminder, the IC50 is the midpoint of a concentration-inhibition curve. With `C[S+]([O-])CCCCN=C=S` (stereo unspecified) [SULFORAPHANE], the Activity result was “Dose-dependent effect” in [1]; “tde” in experiment [2]; 4.19% in [3]; 1.22% in experiment [4]; 0.73% in experiment [5]; 0.9% in experiment [6]. Further, the Activity was 0.44% in experiment [7]; 0.15% in [8]; 5.9% in experiment [9]; “Dose-dependent effect” in [11]; “Dose-dependent effect” in [12]. The outcome in experiment [10] was Active. Also, the IC50 is 13.7 µM in [13]; 13.3 µM in experiment [14]; 11.6 µM in [15]; 22 µM in experiment [16]; 17.7 µM in experiment [17]; 14.1 µM in [18].

With `[O-][S+](CCCCN=C=S)Cc1ccccc1` (stereo unspecified), the Activity result is “Dose-dependent effect” in experiment [1]; “tde” in experiment [2]; 25.33% in experiment [3]; 10.91% in [4]; 1.78% in [5]; 0.24% in experiment [6]. For the same compound, the Activity was 0.72% in [7]; 0.39% in experiment [8]; 9.11% in experiment [9]; “Dose-dependent effect” in experiment [11]; “Dose-dependent effect” in [12]. The outcome in [10] was Active. Besides, the concentration for half-maximal inhibition (IC50) in experiment [13] was determined as 4.85 µM; in experiment [14], 5.21 µM; in [15], 3.66 µM; in experiment [16], 7.41 µM; in [17] it was 3.3 µM; in experiment [18] it was 2.85 µM.

(Values after ChEMBL document CHEMBL2390922, “Synthesis and biological evaluation of sulforaphane derivatives as potential antitumor agents” (Eur J Med Chem, 2013).)
